Each structure is given as a SMILES string. The source made the active and inactive calls. No cut-off for these calls is given here.

One test deals with T1, Phosphatidylinositol 3,4,5-trisphosphate 5-phosphatase 2 (Mus musculus) (UniProt Q6P549).
T1 sequence (whole entry): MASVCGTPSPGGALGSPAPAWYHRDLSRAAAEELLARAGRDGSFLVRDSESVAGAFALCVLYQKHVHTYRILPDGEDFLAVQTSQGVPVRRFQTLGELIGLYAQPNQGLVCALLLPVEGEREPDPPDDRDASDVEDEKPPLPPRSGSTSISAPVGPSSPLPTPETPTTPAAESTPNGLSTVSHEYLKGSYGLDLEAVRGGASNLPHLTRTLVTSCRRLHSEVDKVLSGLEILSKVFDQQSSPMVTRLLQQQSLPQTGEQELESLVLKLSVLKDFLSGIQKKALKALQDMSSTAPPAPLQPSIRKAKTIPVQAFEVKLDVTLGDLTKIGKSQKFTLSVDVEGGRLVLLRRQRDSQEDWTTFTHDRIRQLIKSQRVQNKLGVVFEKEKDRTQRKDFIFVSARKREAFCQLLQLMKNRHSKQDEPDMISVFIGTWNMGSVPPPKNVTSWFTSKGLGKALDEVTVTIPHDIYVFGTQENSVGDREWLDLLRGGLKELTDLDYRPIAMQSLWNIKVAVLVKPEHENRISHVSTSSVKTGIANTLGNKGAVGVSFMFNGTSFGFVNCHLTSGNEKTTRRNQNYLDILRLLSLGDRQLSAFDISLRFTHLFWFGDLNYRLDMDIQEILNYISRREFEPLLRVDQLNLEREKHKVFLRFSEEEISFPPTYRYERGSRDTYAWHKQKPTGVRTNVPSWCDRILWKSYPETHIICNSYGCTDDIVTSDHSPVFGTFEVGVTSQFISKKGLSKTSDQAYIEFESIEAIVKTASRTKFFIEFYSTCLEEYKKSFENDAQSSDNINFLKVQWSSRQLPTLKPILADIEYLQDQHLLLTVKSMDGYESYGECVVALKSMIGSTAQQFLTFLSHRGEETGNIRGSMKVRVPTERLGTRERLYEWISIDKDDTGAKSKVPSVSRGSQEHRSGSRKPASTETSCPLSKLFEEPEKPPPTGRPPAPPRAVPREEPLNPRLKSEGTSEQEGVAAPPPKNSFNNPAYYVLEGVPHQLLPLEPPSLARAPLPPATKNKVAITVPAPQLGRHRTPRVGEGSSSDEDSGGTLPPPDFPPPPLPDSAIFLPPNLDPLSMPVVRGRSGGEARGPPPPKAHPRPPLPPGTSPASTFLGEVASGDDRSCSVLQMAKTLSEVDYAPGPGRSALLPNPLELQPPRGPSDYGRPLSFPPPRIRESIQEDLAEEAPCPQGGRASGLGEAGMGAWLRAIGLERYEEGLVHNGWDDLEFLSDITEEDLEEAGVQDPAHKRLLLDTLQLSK
The experiment in a line: Inhibition of SHIP2 in mouse 3T3L1 cells assessed as reduction of TNF-alpha induced decrease in insulin-stimulated Akt phosphorylation at Thr308 at 10 uM treated for 15 mins after TNF alpha challenge for 16 hrs and prior to insulin stimulation measured after 2 hrs by Western blot analysis. The class given is cell-based. As to conditions: 3T3-L1. A digest of the protocol:
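3T3-L1 fibroblasts differentiated into adipocytes, then serum-starved 16 h with TNFα 20 ng/mL. Treated with compound 10 µM or 0.1% DMSO for 15 min, then stimulated with 17 nM insulin at 37 °C for 2 h. Cells lysed on ice at pH 7.5 and Thr308 phospho-Akt measured by western blot. Results given as fold change versus TNFα+insulin control. Mean ± SE.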
In general terms: In western blotting, separated proteins are transferred to a membrane and probed.
Take `O=C(Cc1ccccc1)Nc1cc(COCc2ccc(Cl)cc2)ccn1`: the inhibition result is “Active”.

As to `O=C(CCc1ccccc1)Nc1cc(COCc2ccc(F)cc2)ccn1`, the inhibition entry was “Active”.

For `O=C(CCc1ccccc1)Nc1cc(COCc2ccccc2)ccn1`, the inhibition entry was “Active”.

Turning to `O=C(Cc1ccccc1C(F)(F)F)Nc1cc(OCc2ccc(Cl)cc2)ccn1`, the inhibition entry is “Active”.

Turning to `O=C(Cc1c(F)cccc1F)Nc1cc(OCc2ccc(F)cc2)ccn1`, the inhibition result is “Active”.

Consider `O=C(Cc1ccccc1)Nc1cc(OCc2ccc(F)cc2)ccn1`, for which the inhibition entry is “Active”.

For the compound `O=C(Cc1c(F)cccc1F)Nc1cc(COCc2ccc(F)cc2)ccn1`, the inhibition result is “Active”.

Take `O=C(Cc1cc(F)cc(F)c1)Nc1cc(COCc2ccc(F)cc2)ccn1`: the inhibition result was “Active”.

As to `O=C(CCc1ccccc1)Nc1cc(OCc2ccc(Cl)cc2)ccn1`, the inhibition entry is “Active”.

On to `O=C(Cc1ccc(F)cc1)Nc1cc(OCc2ccc(F)cc2)ccn1`, for which the inhibition entry is “Active”.

For `O=C(CCc1ccccc1)Nc1cc(COCc2ccc(Cl)cc2)ccn1`, the inhibition entry is “Active”.

The next test has as its target T2, Phosphatidylinositol 3,4,5-trisphosphate 5-phosphatase 2 (Homo sapiens, UniProt O15357).
T2 sequence (O15357 whole entry): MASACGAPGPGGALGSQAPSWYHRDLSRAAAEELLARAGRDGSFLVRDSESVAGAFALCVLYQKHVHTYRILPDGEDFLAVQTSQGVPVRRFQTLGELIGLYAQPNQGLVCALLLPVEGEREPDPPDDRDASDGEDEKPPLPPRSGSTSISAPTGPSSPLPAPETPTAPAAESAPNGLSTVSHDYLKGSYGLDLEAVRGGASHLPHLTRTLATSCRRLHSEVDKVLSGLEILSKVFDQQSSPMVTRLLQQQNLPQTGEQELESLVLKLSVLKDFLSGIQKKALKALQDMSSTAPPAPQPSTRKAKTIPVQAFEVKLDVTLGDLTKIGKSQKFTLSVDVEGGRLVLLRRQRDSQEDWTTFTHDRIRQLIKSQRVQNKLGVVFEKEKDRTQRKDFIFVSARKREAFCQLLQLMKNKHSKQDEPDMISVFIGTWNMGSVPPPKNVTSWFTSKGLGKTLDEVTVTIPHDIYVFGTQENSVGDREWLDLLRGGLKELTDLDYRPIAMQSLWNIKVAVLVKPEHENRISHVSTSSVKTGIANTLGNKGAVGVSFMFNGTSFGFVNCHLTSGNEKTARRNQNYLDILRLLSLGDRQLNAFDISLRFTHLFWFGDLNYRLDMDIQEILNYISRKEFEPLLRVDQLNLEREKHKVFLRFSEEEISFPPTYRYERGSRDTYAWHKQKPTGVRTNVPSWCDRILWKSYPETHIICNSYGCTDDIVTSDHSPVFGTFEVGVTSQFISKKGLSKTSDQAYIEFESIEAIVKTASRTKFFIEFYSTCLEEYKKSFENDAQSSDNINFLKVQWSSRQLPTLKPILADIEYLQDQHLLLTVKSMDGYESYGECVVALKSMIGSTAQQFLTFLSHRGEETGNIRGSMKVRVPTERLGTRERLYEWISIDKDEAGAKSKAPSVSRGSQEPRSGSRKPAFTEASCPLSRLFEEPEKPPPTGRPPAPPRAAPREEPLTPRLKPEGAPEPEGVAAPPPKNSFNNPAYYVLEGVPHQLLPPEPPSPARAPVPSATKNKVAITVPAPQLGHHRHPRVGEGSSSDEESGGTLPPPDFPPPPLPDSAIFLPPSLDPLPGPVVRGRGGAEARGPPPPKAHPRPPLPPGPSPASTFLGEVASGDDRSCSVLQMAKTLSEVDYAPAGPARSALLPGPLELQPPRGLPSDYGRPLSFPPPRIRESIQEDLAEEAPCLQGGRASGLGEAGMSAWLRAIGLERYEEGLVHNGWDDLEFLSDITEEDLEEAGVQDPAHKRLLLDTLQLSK
Kind of test: Inhibition of SHIP2 (unknown origin).
Settings: not given
On to `CC(C)N(CCNc1ccc(-c2cc(-c3ccc(F)cc3)n(-c3ccc(Cl)c(Cl)c3)n2)cn1)C(C)C`, for which the IC50 (as a rule, the point on the concentration scale where inhibition reaches its midpoint) is 1100 nM.

Values taken from ChEMBL document CHEMBL2331279, “Rational design and synthesis of 4-substituted 2-pyridin-2-ylamides with inhibitory effects on SH2 domain-containing inositol 5'-phosphatase 2 (SHIP2)” (Eur J Med Chem, 2013).
